ChEMBL document CHEMBL1926642, “Relevance of the C-5 position to schweinfurthin induced cytotoxicity” (2011)

Key:
Type in all cases: functional
OVCAR-8 = test: Growth inhibition of human OVCAR8 cells after 48 hrs by sulforhodamine B assay; details: OVCAR-8, 48 h
SK-OV-3 = test: Growth inhibition of human SKOV3 cells after 48 hrs by sulforhodamine B assay; details: SK-OV-3, 48 h
HCT-116 = test: Growth inhibition of human HCT116 cells after 48 hrs by sulforhodamine B assay; details: HCT-116, 48 h
SNB-75 = test: Growth inhibition of human SNB75 cells after 48 hrs by sulforhodamine B assay; details: SNB-75, 48 h
SNB-19 = test: Growth inhibition of human SNB19 cells after 48 hrs by sulforhodamine B assay; details: SNB-19, 48 h
PC-3 = test: Growth inhibition of human PC3 cells after 48 hrs by sulforhodamine B assay; details: PC-3, 48 h
SK-MEL-28 = test: Growth inhibition of human SK-MEL-28 cells after 48 hrs by sulforhodamine B assay; details: SK-MEL-28, 48 h
A549 = test: Growth inhibition of human A549 cells after 48 hrs by sulforhodamine B assay; details: A549, 48 h
MDA-MB-435 = test: Growth inhibition of human MDA-MB-435 cells after 48 hrs by sulforhodamine B assay; details: MDA-MB-435, 48 h
SF-295 = test: Growth inhibition of human SF295 cells after 48 hrs by sulforhodamine B assay; details: SF-295, 48 h
[1] = Growth inhibition of human Hs 578T cells after 48 hrs by sulforhodamine B assay
SF-539 = test: Growth inhibition of human SF539 cells after 48 hrs by sulforhodamine B assay; details: SF-539, 48 h
EKVX = test: Growth inhibition of human EKVX cells after 48 hrs by sulforhodamine B assay
MCF7 = test: Growth inhibition of human MCF7 cells after 48 hrs by sulforhodamine B assay; details: MCF7, 48 h
DU-145 = test: Growth inhibition of human DU145 cells after 48 hrs by sulforhodamine B assay; details: DU-145, 48 h
NCI-H460 = test: Growth inhibition of human NCI-H460 cells after 48 hrs by sulforhodamine B assay; details: NCI-H460, 48 h
HL-60(TB) = test: Growth inhibition of human HL-60(TB) cells after 48 hrs by sulforhodamine B assay; details: HL-60, 48 h
In short: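 Run in the NCI 60 cell-line screen as the full 5-dose assay that follows initial single-dose testing; GI50 is read from the dose series.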

UO-31 = test: Growth inhibition of human UO31 cells after 48 hrs by sulforhodamine B assay; details: UO-31, 48 h
NCI-H23 = test: Growth inhibition of human NCI-H23 cells after 48 hrs by sulforhodamine B assay; details: NCI-H23, 48 h
CCRF-CEM = test: Growth inhibition of human CCRF-CEM cells after 48 hrs by sulforhodamine B assay
K562 = test: Growth inhibition of human K562 cells after 48 hrs by sulforhodamine B assay; details: K562, 48 h
OVCAR-5 = test: Growth inhibition of human OVCAR5 cells after 48 hrs by sulforhodamine B assay; details: OVCAR-5, 48 h
RPMI-8226 = test: Growth inhibition of human RPMI8226 cells after 48 hrs by sulforhodamine B assay; details: RPMI-8226, 48 h
SR = test: Growth inhibition of human SR cells after 48 hrs by sulforhodamine B assay
Malme-3M = test: Growth inhibition of human MALME-3M cells after 48 hrs by sulforhodamine B assay
UACC-257 = test: Growth inhibition of human UACC257 cells after 48 hrs by sulforhodamine B assay; details: UACC-257, 48 h
SF-268 = test: Growth inhibition of human SF268 cells after 48 hrs by sulforhodamine B assay; details: SF-268, 48 h
[2] = read-out: pLC50 (the source's name) (converted)

## COc1cc(/C=C/c2cc3c(c(SC)c2)O[C@]2(C)CC[C@@H](O)C(C)(C)[C@H]2C3)cc(O)c1C/C=C(\C)CCC=C(C)C
OVCAR-8
  GI50: 14.8 µM
  LC50: > 100 µM
OVCAR-8; read-out: pTGI (converted)
  TGI: 41.7 µM
SK-OV-3
  GI50: 7.94 µM
  LC50: > 100 µM
SK-OV-3; read-out: pTGI (converted)
  TGI: 43.7 µM
HCT-116
  GI50: 6.46 µM
  LC50: 53.7 µM
HCT-116; read-out: pTGI (converted)
  TGI: 20.9 µM
SNB-75
  GI50: 3.8 µM
  LC50: > 100 µM
SNB-75; read-out: pTGI (converted)
  TGI: 33.1 µM
SNB-19
  GI50: 28.2 µM
  LC50: > 100 µM
SNB-19; read-out: pTGI (converted)
  TGI: > 100 µM
PC-3
  GI50: 6.03 µM
PC-3; [2]
  CC50: > 100 µM
PC-3; read-out: pTGI (converted)
  TGI: 51.3 µM
SK-MEL-28
  GI50: 12.3 µM
SK-MEL-28; [2]
  CC50: > 100 µM
SK-MEL-28; read-out: pTGI (converted)
  TGI: 34.7 µM
A549
  LC50: > 100 µM
A549; read-out: GI50
  GI50: 6.03 µM
A549; read-out: pGI50 (converted)
  GI50: 6.03 µM
A549; read-out: pTGI (converted)
  TGI: 52.5 µM
MDA-MB-435
  GI50: 12.9 µM
  LC50: > 100 µM
MDA-MB-435; read-out: pTGI (converted)
  TGI: 74.1 µM
SF-295
  LC50: > 100 µM
SF-295; read-out: GI50
  GI50: 3.8 µM
SF-295; read-out: pGI50 (converted)
  GI50: 3.02 µM
SF-295; read-out: pTGI (converted)
  TGI: 25.1 µM
[1]
  GI50: 2.4 µM
[1]; [2]
  CC50: > 100 µM
[1]; read-out: pTGI (converted)
  TGI: 19.5 µM
SF-539
  GI50: 3.98 µM
  LC50: > 100 µM
SF-539; read-out: pTGI (converted)
  TGI: 41.7 µM
EKVX
  GI50: 40.7 µM
  LC50 (50% lethal concentration): > 100 µM
EKVX; read-out: pTGI (converted)
  TGI: > 100 µM
MCF7
  GI50: 7.76 µM
  LC50: > 100 µM
MCF7; read-out: pTGI (converted)
  TGI: 45.7 µM
DU-145
  GI50: 8.71 µM
  LC50: 93.3 µM
DU-145; read-out: pTGI (converted)
  TGI: 29.5 µM
NCI-H460
  GI50: 3.47 µM
  LC50 (concentration killing 50% of cells): 51.3 µM
NCI-H460; read-out: pTGI (converted)
  TGI: 13.8 µM
HL-60(TB)
  GI50: 5.13 µM
HL-60(TB); [2]
  CC50: > 100 µM
HL-60(TB); read-out: pTGI (converted)
  TGI: 36.3 µM
UO-31
  GI50: 8.91 µM
  LC50: > 100 µM
UO-31; read-out: pTGI (converted)
  TGI: > 100 µM
NCI-H23
  GI50: 11.5 µM
  LC50: > 100 µM
NCI-H23; read-out: pTGI (converted)
  TGI: 36.3 µM
CCRF-CEM
  GI50: 5.62 µM
  LC50: > 100 µM
CCRF-CEM; read-out: pTGI (converted)
  TGI: > 100 µM
K562
  GI50: 4.27 µM
  LC50: > 100 µM
K562; read-out: pTGI (converted)
  TGI: > 100 µM
OVCAR-5
  GI50: 22.9 µM
  LC50: > 100 µM
OVCAR-5; read-out: pTGI (converted)
  TGI: 57.5 µM
RPMI-8226
  GI50: 2.34 µM
  LC50: > 100 µM
RPMI-8226; read-out: pTGI (converted)
  TGI: 8.91 µM
SR
  GI50: 3.8 µM
  LC50: > 100 µM
SR; read-out: pTGI (converted)
  TGI: > 100 µM
Malme-3M
  GI50: 30.9 µM
  LC50: > 100 µM
Malme-3M; read-out: pTGI (converted)
  TGI: > 100 µM
UACC-257
  GI50: 14.5 µM
  LC50: > 100 µM
UACC-257; read-out: pTGI (converted)
  TGI: 64.6 µM
SF-268
  GI50: 7.41 µM
  LC50: > 100 µM
SF-268; read-out: pTGI (converted)
  TGI: 61.7 µM
